The values below come from publication PMC3561764 (Nature, 2007).

Assay [1] concerns EGFR kinase domain attached to lipid vesicles. Nature of the assay: vesicle-based kinase assay. Type of assay: biochemical. As to conditions: wild type kinase 3.5 μM, substrate peptide 1 mM, Fig. 2c. Put shortly: (§1)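 Wild-type EGFR kinase domain assayed either free in solution at 14 μM, or tethered to lipid vesicles at 3.5 μM. Vesicle tethering raises the local kinase concentration and promotes asymmetric dimer formation. Substrate peptide was held at 1 mM in all runs. Activity is reported as initial velocity normalised by kinase concentration.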

The test system of assay [2] is EGFR kinase domain K799E mutant. Nature of the assay: interaction with K799E mutant kinase domain. Type of assay: binding. As to conditions: Supplemental Figure 5.
A further assay concerns EGFR kinase domain. Description: crystal structures of EGFR kinase domain/Mig6 peptide complexes. Conditions: 25-residue epitope, residues 337–361. Type of assay: binding.
In assay [3] the target is wild type EGFR kinase domain (Homo sapiens, UniProt P00533). Nature of the assay: kinase assay in solution, wild type. The class given is biochemical. Conditions: kinase 14 μM, substrate peptide 1 mM, Fig. 3b. Put shortly: as §1
Assay [4] has as its system EGFR. As to conditions: ref [3],[5],[12]; cited from earlier work.
In assay [5] the test system is EGFR. As to conditions: mouse skin; ref [8]; cited from earlier work.
The target of assay [6] is EGFR kinase domain, wild type (UniProt P00533 696-1022). Nature of the assay: fluorescence polarisation. On the technique in general: Fluorescence polarisation rises when a labelled molecule tumbles more slowly, as on binding a larger partner.

No end group written: not given here.

As for “25-residue peptide: 25-residue peptide (residues 340–364), which lacks 3 residues in the N-terminal portion of Mig6^segment 1”, the “inhibition of the kinase domain attached to lipid vesicles, in words” value in assay [1] was “much less potent”.

In the case of “Mig6^segment 1: 25-residue epitope of Mig6 sufficient for binding to the EGFR kinase domain (residues 337–361)”, in assay [2], the “effect of K799E kinase mutation on interaction with Mig6^segment 1” value is reported as “does not affect the conformation of the kinase domain or its interaction”. Besides, the “binding to the EGFR kinase domain (crystal structures)” value in the assay with EGFR kinase domain was “sufficient for binding to the EGFR kinase domain”.

B1: Mig6^segment 1–2 (Y358A) (peptide, UniProt Q9UJM3 336-412, looked up, variant M346L Y358A)
chain: KSLPSYLNGVLPPTQSFAPDPKAVSSKALQRQNSEGSASKVPCILPIIENGKKVSSTHYYLLPERPPYLDKYEKFFR
With B1, in assay [3], the “inhibition of basal activity of wild type kinase domain in solution, in words” value is given as “does not show any inhibition”.

B2: Mitogen-induced gene 6 (protein, UniProt Q9UJM3 1-462, looked up)
chain: MSIAGVAAQEIRVPLKTGFLHNGRAMGNMRKTYWSSRSEFKNNFLNIDPITMAYSLNSSAQERLIPLGHASKSAPMNGHCFAENGPSQKSSLPPLLIPPSENLGPHEEDQVVCGFKKLTVNGVCASTPPLTPIKNSPSLFPCAPLCERGSRPLPPLPISEALSLDDTDCEVEFLTSSDTDFLLEDSTLSDFKYDVPGRRSFRGCGQINYAYFDTPAVSAADLSYVSDQNGGVPDPNPPPPQTHRRLRRSHSGPAGSFNKPAIRISNCCIHRASPNSDEDKPEVPPRVPIPPRPVKPDYRRWSAEVTSSTYSDEDRPPKVPPREPLSPSNSRTPSPKSLPSYLNGVMPPTQSFAPDPKYVSSKALQRQNSEGSASKVPCILPIIENGKKVSSTHYYLLPERPPYLDKYEKFFREAEETNGGAQIQPLPADCGISSATEKPDSKTKMDLGGHVKRKHLSYVVSP
modifications: full-length C-terminal Myc tag
Turning to B2, in the assay on EGFR [4], the “binding to activated EGFR compared with unliganded receptor” value is “bind more tightly to activated EGFR than to the unliganded receptor”. Moreover, in the assay on EGFR [5], the “inhibition of EGFR-mediated signals” value was “inhibits EGFR-mediated signals in mouse skin”.

With SPKSLPSYLNGVLPPTQSFAPDPKYVSSKA (peptide, UniProt Q9UJM3 334-363, looked up, also: fluorescein label, position not given here) [30-residue fluorescein-labeled Mig6 peptide (residues 334–363) M346L], the binding result in assay [6] is given as “binds”.
